Ends that are not written are not given here.
Assays:
SD rat islets = assay: Perifusion of rat islets, GSIS; type: cell-based; details: for potentiation of GSIS at low concentrations: 10-100 pM
[1] = 6-day s.c. GIP infusion crossover study, T1D; type: in vivo, human
[2] = system: obese T2DM and lean subjects; assay: GIP infusion, tissue blood flow; type: in vivo, human
[3] = 12 week L-carnitine treatment in type 2 diabetes patients; type: in vivo, human; details: after 12 weeks
Summary of the method: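 32 patients with type 2 diabetes treated with L-carnitine for 12 weeks, with plasma free carnitine checked for compliance. Two-step hyperinsulinemic-euglycemic clamp (10 then 40 mU/m2/min) with D-[6,6-2H2]-glucose tracer gave hepatic (EGP suppression) and peripheral sensitivity. Vastus lateralis acetylcarnitine by T1-edited long-TE (350 ms) 1H-MRS at rest and after 30 min cycling at 70% Wmax. IHL by 1H-MRS. All measured before and after.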

[4] = system: mouse hypothalamic (mHypoA) and human (SH-SY5Y) neuronal cells; assay: Resistin overexposure of neuronal cells; type: cell-based; details: for resistin-dependent neuronal inflammation and IR: pharmacological inhibition
[5] = 48-week tofogliflozin vs glimepiride trial in T2D with NAFLD; type: in vivo, human; details: after 48 weeks; for AST: baseline 55.4 ± 41.8 / 49.7 ± 46.8; for ALT: baseline 72.2 ± 60.5 / 76.4 ± 77.8; for body weight: baseline 78.7 ± 17.7 / 81.3 ± 19.2; for HbA1c: baseline tofogliflozin 8.0 ± 0.5, glimepiride 8.4 ± 0.9
[6] = CDHFD-induced NASH and fibrosis mice; type: in vivo, mouse
[7] = system: patients with type 2 diabetes; assay: Network meta-analysis of antidiabetic medications on blood pressure; design: species or system human; details: network meta-analysis
[8] = EXSCEL post-hoc analysis, eGFR slope and UACR; type: in vivo, human
[9] = system: obese men without diabetes; assay: FLT-PET/MRI and pancreatic enzymes during liraglutide; type: in vivo, human
[10] = Insulin icodec vs IGlar U100 26-week phase 2 trial; type: in vivo, human
Summary of the method: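 Randomized, double-blind, double-dummy, treat-to-target phase 2 trial lasting 26 weeks. Participants were insulin-naïve adults with T2D and HbA1c 7.0-9.5% on metformin ± DPP4i, randomized 1:1 (n=247). Starting doses were 70 U once weekly or 10 U once daily, titrated weekly to a pre-breakfast SMBG target of 3.9-6.0 mmol/L. The primary endpoint was HbA1c change from baseline to week 26; FPG and mean weekly dose over the last two weeks were secondary.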

[11] = system: isolated diabetic mouse hearts; assay: Langendorff-perfused db/db hearts, stable isotope analysis; details: 10 μM Cariporide
[12] = Nasal vs injectable glucagon, insulin-induced hypoglycaemia; type: in vivo, human
[13] = DIO-NASH biopsy-confirmed mouse model; type: in vivo
Summary of the method: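 Male C57BL/6JRj mice fed AMLN diet (40% fat with trans-fat, 20% fructose, 2% cholesterol) for 33 weeks, then liver-biopsied. Only mice with steatosis score ≥2 and fibrosis stage ≥F1 were stratified into groups (n=12-13). Groups received vehicle or test compound at 10 or 30 mg/kg for a further 12 weeks.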

[14] = resistin overexposure, neuronal cells

CC[C@H](C)[C@H](NC(=O)[C@H](CO)NC(=O)[C@H](Cc1ccc(O)cc1)NC(=O)[C@H](CC(=O)O)NC(=O)[C@H](CO)NC(=O)[C@@H](NC(=O)[C@H](Cc1ccccc1)NC(=O)[C@@H](NC(=O)CNC(=O)[C@H](CCC(=O)O)NC(=O)[C@H](C)NC(=O)[C@@H](N)Cc1ccc(O)cc1)[C@@H](C)O)[C@@H](C)CC)C(=O)N[C@@H](C)C(=O)N[C@@H](CCSC)C(=O)N[C@@H](CC(=O)O)C(=O)N[C@@H](CCCCN)C(=O)N[C@H](C(=O)N[C@@H](Cc1c[nH]cn1)C(=O)N[C@@H](CCC(N)=O)C(=O)N[C@@H](CCC(N)=O)C(=O)N[C@@H](CC(=O)O)C(=O)N[C@@H](Cc1ccccc1)C(=O)N[C@H](C(=O)N[C@@H](CC(N)=O)C(=O)N[C@@H](Cc1c[nH]c2ccccc12)C(=O)N[C@@H](CC(C)C)C(=O)N[C@@H](CC(C)C)C(=O)N[C@@H](C)C(=O)N[C@@H](CCC(N)=O)C(=O)N[C@@H](CCCCN)C(=O)NCC(=O)N[C@@H](CCCCN)C(=O)N[C@@H](CCCCN)C(=O)N[C@@H](CC(N)=O)C(=O)N[C@@H](CC(=O)O)C(=O)N[C@@H](Cc1c[nH]c2ccccc12)C(=O)N[C@@H](CCCCN)C(=O)N[C@@H](Cc1c[nH]cn1)C(=O)N[C@@H](CC(N)=O)C(=O)N[C@H](C(=O)N[C@H](C(=O)N[C@@H](CCC(N)=O)C(=O)O)[C@@H](C)O)[C@@H](C)CC)C(C)C)[C@@H](C)CC [GIP]
potentiation of GSIS at low concentrations (SD rat islets): potentiated GSIS | increase of daytime time in range (3.9-[…]) vs placebo ([1]; 6 pmol/kg/min s.c., 6 days, mean ± SEM): 160 ± 74 min/day | decrease of 24-hour diastolic blood pressure ([1]; in vivo): 3.1 ± 1.3 mmHg | decrease of 24-hour systolic blood pressure ([1]; in vivo): 5.8 ± 2.6 mmHg | SAT blood flow increase from baseline ([2]; GIP infusion, operated subjects): 143% | VAT blood flow increase from baseline ([2]; GIP-infusion, control): 234% | SAT blood flow increase from baseline ([2]; GIP-infusion, controls): 385% | SAT blood flow increase from baseline ([2]; GIP-infusion, obese): 119% | VAT blood flow increase from baseline ([2]; GIP-infusion, obese): 105%

C[N+](C)(C)C[C@H](O)CC(=O)[O-] [carnitine, L-carnitine]
resting skeletal muscle acetylcarnitine ([3]; before 1.18±0.13): 1.54±0.17 mmol/kgww | post-exercise skeletal muscle acetylcarnitine ([3]; before 3.70±0.22): 4.53±0.30 mmol/kgww | plasma glucose ([3]; before 8.1±0.3): 7.7 ± 0.3 mmol/L | ΔRd (peripheral insulin sensitivity) ([3]; before 10.53±1.85): 13.83 ± 2.02 µmol/kg/min | intrahepatic lipid content (IHL) ([3]; before 14.7±2.6): 12.8±2.2% | EGP suppression (hepatic insulin sensitivity) ([3]; before 31.9 ±2.9): 39.9±3.2%

CCCCCCC(=O)CCCCCC/C=C/C[C@@H](O)[C@H](O)[C@@](N)(CO)C(=O)O [myriocin]
resistin-dependent neuronal inflammation and IR [4]: prevents

CCOC(=O)C1=CCCC[C@H]1S(=O)(=O)Nc1ccc(F)cc1Cl [TAK-242]
resistin-dependent neuronal inflammation and IR [4]: prevents

CCC1=C(C)CN(C(=O)NCCc2ccc(S(=O)(=O)NC(=O)N[C@H]3CC[C@H](C)CC3)cc2)C1=O [glimepiride]
AST [5]: 52.3 ± 37.6 IU/L | ALT [5]: 78.9 ± 68.7 IU/L | body weight [5]: 81.9 ± 21.1 kg | HbA1c [5]: 7.5 ± 0.6%

GIP(3-30)
insulin secretion in response to glucose alone (SD rat islets; receptor antagonists): not reduced

O=C(O)c1ccnc(N2CC(O)(c3ccc(OCc4c(-c5c(Cl)cccc5Cl)noc4C4CC4)cc3Cl)C2)c1 [CIL, Cilofexor]
hepatic TG vs vehicle ([6]; CDHFD 14 weeks, treatment last 6 weeks): 2.6% | collagen-1α1 gene expression vs vehicle ([6]; mouse, in vivo): -37.5% | hepatic F4/80 gene expression vs vehicle ([6]; mouse, in vivo): -1.6% | hepatic IL-1β gene expression vs vehicle ([6]; mouse, in vivo): -37.5% | hepatic TBARS vs vehicle ([6]; mouse, in vivo): 11.0% | hepatic hydroxyproline vs vehicle ([6]; mouse, in vivo): -13.7%

Cc1ccc([C@@H]2O[C@H](CO)[C@@H](O)[C@H](O)[C@H]2O)cc1Cc1ccc(-c2ccc(F)cc2)s1 [canagliflozin]
diastolic blood pressure, mean difference versus placebo [7]: -1.42 mmHg

once-weekly exenatide [EQW]
reduction of UACR vs placebo ([8]; baseline UACR>30 mg/g): 28.2% | reduction of UACR vs placebo ([8]; baseline UACR>100 mg): 22.5% | eGFR slope vs placebo ([8]; baseline UACR>100mg/g, 95% CI 0.24-1.34): +0.79 mL/min/1.73m2/year | reduction of UACR vs placebo ([8]; baseline UACR>200 mg): 34.5% | eGFR slope vs placebo ([8]; baseline UACR>200mg/g, 95% CI 0.57-2.06): +1.32 mL/min/1.73m2/year

glucagon-like peptide-1 (HAEGTFTSDVSSYLEGQAAKEFIAWLVKGR; ends and bridges not checked; UniProt P01275 98-127, looked up) [GLP-1]
potentiation of GSIS at low concentrations (SD rat islets): no such effect

CCCCCCCCCCCCCCCC(=O)N[C@@H](CCC(=O)NCCCC[C@H](NC(=O)[C@H](C)NC(=O)[C@H](C)NC(=O)[C@H](CCC(N)=O)NC(=O)CNC(=O)[C@H](CCC(=O)O)NC(=O)[C@H](CC(C)C)NC(=O)[C@H](Cc1ccc(O)cc1)NC(=O)[C@H](CO)NC(=O)[C@H](CO)NC(=O)[C@@H](NC(=O)[C@H](CC(=O)O)NC(=O)[C@H](CO)NC(=O)[C@@H](NC(=O)[C@H](Cc1ccccc1)NC(=O)[C@@H](NC(=O)CNC(=O)[C@H](CCC(=O)O)NC(=O)[C@H](C)NC(=O)[C@@H](N)Cc1cnc[nH]1)[C@@H](C)O)[C@@H](C)O)C(C)C)C(=O)N[C@@H](CCC(=O)O)C(=O)N[C@@H](Cc1ccccc1)C(=O)N[C@H](C(=O)N[C@@H](C)C(=O)N[C@@H](Cc1c[nH]c2ccccc12)C(=O)N[C@@H](CC(C)C)C(=O)N[C@H](C(=O)N[C@@H](CCCNC(=N)N)C(=O)NCC(=O)N[C@@H](CCCNC(=N)N)C(=O)NCC(=O)O)C(C)C)[C@@H](C)CC)C(=O)O [Liraglutide]
change in mean FLT-uptake in pancreatic tissue ([9]; after four weeks): +0.08 | change in pancreatic volume ([9]; baseline to six weeks, MRI): +0.2 cm^3 | change in maximum FLT-uptake ([9]; titration period): +0.3

CCc1ccc(Cc2ccc3c(c2)[C@]2(OC3)O[C@H](CO)[C@@H](O)[C@H](O)[C@H]2O)cc1 [tofogliflozin]
stage score ([5]; baseline 1.6 ± 1.1): 1.1 ± 1.3 | grade score ([5]; baseline 1.7 ± 0.9): 0.9 ± 0.8 | AST [5]: 27.2 ± 22.4 IU/L | ALT [5]: 33.1 ± 31.5 IU/L | body weight [5]: 73.3 ± 18.3 kg | HbA1c [5]: 6.9 ± 1.2% | steatosis score ([5]; tofogliflozin baseline 2.0 ± 0.7): 1.2 ± 0.4

CCOc1ccc(Cc2cc([C@@H]3O[C@H](CO)[C@@H](O)[C@H](O)[C@H]3O)ccc2Cl)cc1 [dapagliflozin]
diastolic blood pressure, mean difference versus placebo [7]: -1.48 mmHg | increase in hepatic lipid content (HCL) (CON-D and T2DM-D, non-significant): 20% | decrease in hepatic glycogen (T2DM-D, T2DM-P -6±0.02): -10±0.02% | glycogenolysis (both groups): no impact | EGP higher following administration (single dose 10mg): 25%

insulin glargine U100 [IGlar U100]
estimated mean HbA1c at week 26 ([10]; baseline 8.1 icodec, 8.0 IGlar U100): 6.9% | estimated mean FPG at week 26 ([10]; in vivo): 7.05 mmol/L | estimated mean weekly insulin dose, last two weeks ([10]; in vivo): 284 U/week | level 2 and 3 hypoglycaemia ([10]; on-treatment period): 46 events per 100 patient years of exposure | estimated mean change in HbA1c from baseline ([10]; week 26): -1.15 %-points

CC(C)c1ccc(C(=O)NC(=N)N)cc1S(C)(=O)=O [Cariporide]
Empa effects on lactate labeling and G6P [11]: mitigated

glucagon [injectable glucagon]
geometric least square mean maximal blood glucose (BGMAX) ([12]; in vivo): 11.4 mmol/L | headache ([12]; in vivo): 5.8% | mean time to treatment success ([12]; in vivo): 10.4 min | nausea ([12]; in vivo): 28.8% | vomiting ([12]; in vivo): 11.5% | patients achieving treatment success ([12]; within 15 minutes, T1D or T2D): 97.0%

O=S(=O)(Nc1cc(Cl)c(Oc2cnc3ccccc3c2)c(Cl)c1)c1ccc(Cl)cc1Cl [CHS-131]
lower plasma aspartate transaminase ([13]; high dose): 29% | lower total cholesterol ([13]; high dose): 20% | increase of plasma adiponectin ([13]; high dose 30 mg/kg): 137% | lower plasma alanine transaminase ([13]; high dose 30 mg/kg, 12 weeks): 37% | increase of plasma adiponectin ([13]; low dose 10 mg/kg): 114% | Galectin-3 ([13]; trend): -18% | hydroxyproline ([13]; trend): -28%

B1: resistin: "circulating factors originated from adipose tissue and immune cells"; "a key mediator linking obesity to IR" (protein, UniProt Q9HD89 19-108, looked up)
Resistin: KTLCSMEEAINERIQEVAGSLIFRAISSIGLECQSVTSRGDLATCPRGFAVTGCTCGSACGSWDVRAETTCHCQCAGMDWTGARCCRVQP
increased expression of IL6 [4, 14]: 89.93% | inhibition of insulin-dependent phosphorylation of Akt [4, 14]: 40.6%

— publication PMC7445463 (Diabetologia, 2020)
